Experimental data: ChEMBL document CHEMBL2390926, “Identification of novel FLT3 kinase inhibitors” (Eur J Med Chem, 2013)
Active and inactive are the calls of the source. No cut-off for these calls is given here.

target: Proto-oncogene tyrosine-protein kinase ROS (Homo sapiens) (UniProt P08922); experiment: Inhibition of ROS1 (unknown origin) transfected in mouse Ba/F3 cells at 1 uM after 24 hrs; assay type: cell-based; conditions: BaF3
Sequence (P08922 whole entry): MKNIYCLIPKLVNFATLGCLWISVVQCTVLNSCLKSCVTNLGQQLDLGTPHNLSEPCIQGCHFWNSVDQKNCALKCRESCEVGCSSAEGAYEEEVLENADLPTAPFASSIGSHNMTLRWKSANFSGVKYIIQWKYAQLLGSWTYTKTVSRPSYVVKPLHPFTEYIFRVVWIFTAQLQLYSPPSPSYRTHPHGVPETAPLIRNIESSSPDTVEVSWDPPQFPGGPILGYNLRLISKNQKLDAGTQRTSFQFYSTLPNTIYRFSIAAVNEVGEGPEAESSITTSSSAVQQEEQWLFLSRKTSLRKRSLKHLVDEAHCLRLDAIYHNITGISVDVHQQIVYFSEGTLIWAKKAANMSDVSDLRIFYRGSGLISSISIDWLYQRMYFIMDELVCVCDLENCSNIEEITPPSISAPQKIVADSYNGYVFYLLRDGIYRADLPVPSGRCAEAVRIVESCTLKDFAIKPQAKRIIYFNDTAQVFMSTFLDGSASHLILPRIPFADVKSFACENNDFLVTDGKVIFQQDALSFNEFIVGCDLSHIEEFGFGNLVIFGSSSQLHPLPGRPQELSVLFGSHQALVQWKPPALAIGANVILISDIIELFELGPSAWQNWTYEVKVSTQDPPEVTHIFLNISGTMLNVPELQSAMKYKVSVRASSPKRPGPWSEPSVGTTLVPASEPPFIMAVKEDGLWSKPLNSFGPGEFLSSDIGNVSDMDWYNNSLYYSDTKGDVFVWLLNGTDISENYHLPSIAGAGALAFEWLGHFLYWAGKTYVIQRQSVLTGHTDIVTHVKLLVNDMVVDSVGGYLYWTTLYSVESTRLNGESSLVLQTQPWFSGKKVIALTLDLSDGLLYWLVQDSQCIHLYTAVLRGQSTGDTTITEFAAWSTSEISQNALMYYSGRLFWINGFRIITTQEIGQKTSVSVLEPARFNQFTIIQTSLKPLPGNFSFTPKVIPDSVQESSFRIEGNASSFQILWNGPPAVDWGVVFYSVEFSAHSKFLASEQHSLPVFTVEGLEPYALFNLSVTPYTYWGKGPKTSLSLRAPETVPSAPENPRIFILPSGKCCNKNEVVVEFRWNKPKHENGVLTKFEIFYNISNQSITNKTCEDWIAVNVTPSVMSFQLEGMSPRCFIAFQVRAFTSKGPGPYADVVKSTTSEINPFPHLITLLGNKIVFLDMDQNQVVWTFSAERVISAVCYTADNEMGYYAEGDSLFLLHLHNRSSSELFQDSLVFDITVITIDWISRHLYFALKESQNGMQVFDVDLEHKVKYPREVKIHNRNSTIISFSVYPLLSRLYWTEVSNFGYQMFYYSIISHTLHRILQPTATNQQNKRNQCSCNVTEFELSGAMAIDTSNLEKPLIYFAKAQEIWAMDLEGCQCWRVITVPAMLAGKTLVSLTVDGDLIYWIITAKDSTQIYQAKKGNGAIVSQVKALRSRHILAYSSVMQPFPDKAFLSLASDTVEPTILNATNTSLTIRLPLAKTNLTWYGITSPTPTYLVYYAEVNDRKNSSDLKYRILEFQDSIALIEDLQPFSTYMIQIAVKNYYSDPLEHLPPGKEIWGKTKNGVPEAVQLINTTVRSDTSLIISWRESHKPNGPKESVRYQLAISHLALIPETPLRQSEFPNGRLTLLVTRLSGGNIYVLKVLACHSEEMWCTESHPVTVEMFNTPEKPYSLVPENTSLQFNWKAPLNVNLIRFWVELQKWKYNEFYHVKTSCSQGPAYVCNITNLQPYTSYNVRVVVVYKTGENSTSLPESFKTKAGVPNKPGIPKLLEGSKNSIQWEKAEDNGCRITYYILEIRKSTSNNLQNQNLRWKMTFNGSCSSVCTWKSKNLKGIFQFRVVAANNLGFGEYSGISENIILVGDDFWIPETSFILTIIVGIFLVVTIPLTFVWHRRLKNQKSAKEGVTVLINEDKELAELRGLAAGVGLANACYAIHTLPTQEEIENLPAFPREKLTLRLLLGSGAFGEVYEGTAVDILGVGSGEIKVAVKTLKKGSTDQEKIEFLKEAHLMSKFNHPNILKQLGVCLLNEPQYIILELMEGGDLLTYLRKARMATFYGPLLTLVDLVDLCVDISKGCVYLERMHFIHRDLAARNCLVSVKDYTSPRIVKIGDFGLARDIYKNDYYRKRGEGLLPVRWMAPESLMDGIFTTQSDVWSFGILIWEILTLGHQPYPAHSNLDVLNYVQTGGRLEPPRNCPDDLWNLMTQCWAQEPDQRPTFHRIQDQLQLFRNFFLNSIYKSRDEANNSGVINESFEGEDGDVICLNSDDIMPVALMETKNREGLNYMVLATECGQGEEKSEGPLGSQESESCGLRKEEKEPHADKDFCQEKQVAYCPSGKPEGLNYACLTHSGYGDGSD

inhibition | Compound
inactive | COc1ccc(C(=O)Nc2cc(-c3ccccc3)[nH]n2)cc1
inactive | Cc1ccc(-c2cc(NC(=O)c3ccc(F)cc3)[nH]n2)cc1
inactive | Cc1cccc(C(=O)Nc2cc(-c3ccc(F)cc3)n[nH]2)c1

target: T1, Tyrosine-protein kinase Mer (Homo sapiens) (UniProt Q12866); experiment: Inhibition of MERTK (unknown origin) transfected in mouse Ba/F3 cells at 1 uM after 24 hrs; assay type: cell-based; conditions: BaF3
T1 sequence (whole entry): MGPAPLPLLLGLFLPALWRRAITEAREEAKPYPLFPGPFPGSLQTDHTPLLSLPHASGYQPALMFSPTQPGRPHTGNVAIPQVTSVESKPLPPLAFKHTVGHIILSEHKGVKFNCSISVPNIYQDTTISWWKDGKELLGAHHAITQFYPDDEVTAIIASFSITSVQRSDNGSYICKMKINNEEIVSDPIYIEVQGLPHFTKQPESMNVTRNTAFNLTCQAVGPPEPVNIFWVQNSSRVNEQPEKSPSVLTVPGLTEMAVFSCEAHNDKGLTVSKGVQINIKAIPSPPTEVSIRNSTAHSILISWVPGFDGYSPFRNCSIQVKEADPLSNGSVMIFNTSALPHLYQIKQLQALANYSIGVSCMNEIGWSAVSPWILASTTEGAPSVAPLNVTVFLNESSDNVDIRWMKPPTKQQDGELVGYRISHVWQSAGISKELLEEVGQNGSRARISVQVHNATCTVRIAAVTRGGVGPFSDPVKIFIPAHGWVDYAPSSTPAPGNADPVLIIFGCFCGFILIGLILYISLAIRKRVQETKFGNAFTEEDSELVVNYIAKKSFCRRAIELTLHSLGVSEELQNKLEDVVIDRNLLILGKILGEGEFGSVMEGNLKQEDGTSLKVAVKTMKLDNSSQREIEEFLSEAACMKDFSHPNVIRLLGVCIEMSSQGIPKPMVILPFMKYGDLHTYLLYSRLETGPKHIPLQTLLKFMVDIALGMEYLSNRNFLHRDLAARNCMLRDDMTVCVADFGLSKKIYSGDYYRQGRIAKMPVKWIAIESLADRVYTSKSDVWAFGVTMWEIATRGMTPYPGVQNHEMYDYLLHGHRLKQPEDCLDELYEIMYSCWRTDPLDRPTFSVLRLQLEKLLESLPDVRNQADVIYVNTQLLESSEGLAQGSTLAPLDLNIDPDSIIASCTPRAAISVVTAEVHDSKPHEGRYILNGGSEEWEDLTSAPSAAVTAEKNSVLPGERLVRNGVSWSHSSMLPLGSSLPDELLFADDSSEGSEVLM

inhibition | Compound
inactive | COc1ccc(C(=O)Nc2cc(-c3ccccc3)[nH]n2)cc1
inactive | Cc1ccc(-c2cc(NC(=O)c3ccc(F)cc3)[nH]n2)cc1
inactive | Cc1cccc(C(=O)Nc2cc(-c3ccc(F)cc3)n[nH]2)c1

target: Leukocyte tyrosine kinase receptor (Homo sapiens) (UniProt P29376); experiment: Inhibition of LTK (unknown origin) transfected in mouse Ba/F3 cells at 1 uM after 24 hrs; assay type: cell-based; conditions: BaF3
Procedure, shortened: (§1)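 Kinase specificity panel: each Ba/F3 line transformed with one of 24 tyrosine kinases depends on that kinase to grow. Cells were given compound at 1 or 5 µM for 24 h, with DMSO as comparator. Percentage growth was read by ATP-lite luminescence and reported as mean ± SEM.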

inhibition | Compound
inactive | COc1ccc(C(=O)Nc2cc(-c3ccccc3)[nH]n2)cc1
inactive | Cc1ccc(-c2cc(NC(=O)c3ccc(F)cc3)[nH]n2)cc1
inactive | Cc1cccc(C(=O)Nc2cc(-c3ccc(F)cc3)n[nH]2)c1

target: Insulin-like growth factor 1 receptor (Homo sapiens) (UniProt P08069); experiment: Inhibition of IGF1R (unknown origin) transfected in mouse Ba/F3 cells at 1 uM after 24 hrs; assay type: cell-based; conditions: BaF3; procedure, shortened: as §1

inhibition | Compound
inactive | COc1ccc(C(=O)Nc2cc(-c3ccccc3)[nH]n2)cc1
inactive | Cc1ccc(-c2cc(NC(=O)c3ccc(F)cc3)[nH]n2)cc1
inactive | Cc1cccc(C(=O)Nc2cc(-c3ccc(F)cc3)n[nH]2)c1

target: Tyrosine-protein kinase HCK (Homo sapiens) (UniProt P08631); experiment: Inhibition of HCK (unknown origin) transfected in mouse Ba/F3 cells at 1 uM after 24 hrs; assay type: cell-based; conditions: BaF3; procedure, shortened: as §1

inhibition | Compound
inactive | COc1ccc(C(=O)Nc2cc(-c3ccccc3)[nH]n2)cc1
inactive | Cc1ccc(-c2cc(NC(=O)c3ccc(F)cc3)[nH]n2)cc1
inactive | Cc1cccc(C(=O)Nc2cc(-c3ccc(F)cc3)n[nH]2)c1

target: Fibroblast growth factor receptor 3 (Homo sapiens) (UniProt P22607); experiment: Inhibition of FGFR3 (unknown origin) transfected in mouse Ba/F3 cells at 1 uM after 24 hrs; assay type: cell-based; conditions: BaF3; procedure, shortened: as §1
Sequence (P22607 23-806 limits assumed): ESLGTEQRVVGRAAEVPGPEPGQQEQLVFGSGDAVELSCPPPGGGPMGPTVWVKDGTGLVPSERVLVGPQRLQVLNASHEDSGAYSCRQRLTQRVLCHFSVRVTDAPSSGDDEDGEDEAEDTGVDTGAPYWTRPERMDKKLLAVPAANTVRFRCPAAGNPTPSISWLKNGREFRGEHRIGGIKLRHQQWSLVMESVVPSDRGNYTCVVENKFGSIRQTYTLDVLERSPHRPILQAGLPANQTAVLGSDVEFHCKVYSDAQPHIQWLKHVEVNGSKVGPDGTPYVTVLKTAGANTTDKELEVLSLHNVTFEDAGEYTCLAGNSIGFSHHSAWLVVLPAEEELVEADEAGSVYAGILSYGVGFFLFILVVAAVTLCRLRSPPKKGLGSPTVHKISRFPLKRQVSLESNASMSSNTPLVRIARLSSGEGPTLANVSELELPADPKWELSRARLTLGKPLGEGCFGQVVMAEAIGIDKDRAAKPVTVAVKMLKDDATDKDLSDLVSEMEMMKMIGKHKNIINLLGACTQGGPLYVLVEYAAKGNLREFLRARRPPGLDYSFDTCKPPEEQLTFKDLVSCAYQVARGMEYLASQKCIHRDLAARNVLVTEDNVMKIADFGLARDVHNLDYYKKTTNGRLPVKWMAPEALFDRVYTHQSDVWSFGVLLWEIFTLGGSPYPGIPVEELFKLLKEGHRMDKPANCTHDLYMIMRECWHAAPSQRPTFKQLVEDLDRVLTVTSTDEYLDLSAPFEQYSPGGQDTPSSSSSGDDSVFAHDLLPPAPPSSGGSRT

inhibition | Compound
inactive | COc1ccc(C(=O)Nc2cc(-c3ccccc3)[nH]n2)cc1
inactive | Cc1ccc(-c2cc(NC(=O)c3ccc(F)cc3)[nH]n2)cc1
inactive | Cc1cccc(C(=O)Nc2cc(-c3ccc(F)cc3)n[nH]2)c1

target: Receptor tyrosine-protein kinase erbB-2 (Homo sapiens) (UniProt P04626); experiment: Inhibition of ERBB2 (unknown origin) transfected in mouse Ba/F3 cells at 1 uM after 24 hrs; assay type: cell-based; conditions: BaF3; procedure, shortened: as §1

inhibition | Compound
inactive | COc1ccc(C(=O)Nc2cc(-c3ccccc3)[nH]n2)cc1
inactive | Cc1ccc(-c2cc(NC(=O)c3ccc(F)cc3)[nH]n2)cc1
inactive | Cc1cccc(C(=O)Nc2cc(-c3ccc(F)cc3)n[nH]2)c1

target: Ephrin type-A receptor 7 (Homo sapiens) (UniProt Q15375); experiment: Inhibition of EPHA7 (unknown origin) transfected in mouse Ba/F3 cells at 1 uM after 24 hrs; assay type: cell-based; conditions: BaF3; procedure, shortened: as §1
Sequence (Q15375 28-998 limits assumed): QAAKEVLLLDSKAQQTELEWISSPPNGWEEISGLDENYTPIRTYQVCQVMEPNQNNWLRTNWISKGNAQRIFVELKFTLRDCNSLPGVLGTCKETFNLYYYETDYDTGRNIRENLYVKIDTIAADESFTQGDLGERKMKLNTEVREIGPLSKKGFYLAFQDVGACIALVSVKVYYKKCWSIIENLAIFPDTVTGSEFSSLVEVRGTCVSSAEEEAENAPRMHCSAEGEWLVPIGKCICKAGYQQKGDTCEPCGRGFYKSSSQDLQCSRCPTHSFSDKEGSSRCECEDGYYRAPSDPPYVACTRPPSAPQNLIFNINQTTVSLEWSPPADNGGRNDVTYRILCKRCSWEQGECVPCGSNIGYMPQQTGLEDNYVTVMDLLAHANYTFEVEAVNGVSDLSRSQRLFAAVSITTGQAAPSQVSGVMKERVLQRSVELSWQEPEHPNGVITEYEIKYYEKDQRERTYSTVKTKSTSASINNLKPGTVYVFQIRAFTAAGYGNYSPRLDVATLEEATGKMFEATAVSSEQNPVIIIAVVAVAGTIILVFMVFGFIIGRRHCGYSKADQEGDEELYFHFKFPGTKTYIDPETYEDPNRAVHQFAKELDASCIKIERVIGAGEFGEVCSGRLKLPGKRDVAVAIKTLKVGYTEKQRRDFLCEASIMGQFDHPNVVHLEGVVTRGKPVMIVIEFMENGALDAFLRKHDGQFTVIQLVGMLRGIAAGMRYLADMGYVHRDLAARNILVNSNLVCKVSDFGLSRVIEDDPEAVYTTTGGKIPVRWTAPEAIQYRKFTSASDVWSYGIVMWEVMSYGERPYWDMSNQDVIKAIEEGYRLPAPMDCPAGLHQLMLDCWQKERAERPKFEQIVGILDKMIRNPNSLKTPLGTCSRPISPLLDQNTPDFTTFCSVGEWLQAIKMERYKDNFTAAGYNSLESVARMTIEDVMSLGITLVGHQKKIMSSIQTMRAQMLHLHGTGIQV

inhibition | Compound
inactive | COc1ccc(C(=O)Nc2cc(-c3ccccc3)[nH]n2)cc1
inactive | Cc1ccc(-c2cc(NC(=O)c3ccc(F)cc3)[nH]n2)cc1
inactive | Cc1cccc(C(=O)Nc2cc(-c3ccc(F)cc3)n[nH]2)c1

target: Ephrin type-A receptor 2 (Homo sapiens) (UniProt P29317); experiment: Inhibition of EPHA2 (unknown origin) transfected in mouse Ba/F3 cells at 1 uM after 24 hrs; assay type: cell-based; conditions: BaF3; procedure, shortened: as §1
Sequence (P29317 whole entry): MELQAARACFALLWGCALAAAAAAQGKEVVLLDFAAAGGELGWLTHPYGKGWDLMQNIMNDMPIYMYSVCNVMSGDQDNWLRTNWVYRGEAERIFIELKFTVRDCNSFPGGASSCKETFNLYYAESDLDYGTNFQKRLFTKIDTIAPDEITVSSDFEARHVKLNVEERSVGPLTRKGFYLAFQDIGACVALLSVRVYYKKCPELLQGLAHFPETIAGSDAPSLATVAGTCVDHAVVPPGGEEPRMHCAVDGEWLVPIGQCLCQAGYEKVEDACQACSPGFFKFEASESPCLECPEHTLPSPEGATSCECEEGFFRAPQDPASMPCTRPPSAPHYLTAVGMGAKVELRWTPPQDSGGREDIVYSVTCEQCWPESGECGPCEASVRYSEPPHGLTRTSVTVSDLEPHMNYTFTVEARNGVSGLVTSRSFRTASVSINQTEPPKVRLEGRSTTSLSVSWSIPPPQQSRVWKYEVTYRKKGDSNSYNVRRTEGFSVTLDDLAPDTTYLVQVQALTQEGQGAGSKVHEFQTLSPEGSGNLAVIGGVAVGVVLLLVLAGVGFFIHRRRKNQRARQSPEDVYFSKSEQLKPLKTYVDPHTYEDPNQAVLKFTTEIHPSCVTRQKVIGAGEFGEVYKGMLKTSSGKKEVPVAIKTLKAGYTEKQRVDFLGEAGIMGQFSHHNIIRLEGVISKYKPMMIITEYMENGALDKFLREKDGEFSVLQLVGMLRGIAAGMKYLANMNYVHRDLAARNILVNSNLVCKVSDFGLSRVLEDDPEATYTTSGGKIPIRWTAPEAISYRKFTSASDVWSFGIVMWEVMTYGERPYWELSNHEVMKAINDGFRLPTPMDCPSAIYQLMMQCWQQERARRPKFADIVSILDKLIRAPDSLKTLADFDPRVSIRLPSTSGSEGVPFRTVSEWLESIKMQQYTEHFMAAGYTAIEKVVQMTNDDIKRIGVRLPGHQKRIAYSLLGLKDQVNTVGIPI

inhibition | Compound
inactive | COc1ccc(C(=O)Nc2cc(-c3ccccc3)[nH]n2)cc1
inactive | Cc1ccc(-c2cc(NC(=O)c3ccc(F)cc3)[nH]n2)cc1
inactive | Cc1cccc(C(=O)Nc2cc(-c3ccc(F)cc3)n[nH]2)c1

target: T2, Receptor-type tyrosine-protein kinase FLT3 (Mus musculus) (UniProt Q00342); experiment: Inhibition of FLT3 phosphorylation in mouse Ba/F3 cells transfected with FLT3-ITD cells at 500 nM after 90 mins by Western blot analysis; assay type: cell-based; conditions: BaF3
T2 sequence (whole entry): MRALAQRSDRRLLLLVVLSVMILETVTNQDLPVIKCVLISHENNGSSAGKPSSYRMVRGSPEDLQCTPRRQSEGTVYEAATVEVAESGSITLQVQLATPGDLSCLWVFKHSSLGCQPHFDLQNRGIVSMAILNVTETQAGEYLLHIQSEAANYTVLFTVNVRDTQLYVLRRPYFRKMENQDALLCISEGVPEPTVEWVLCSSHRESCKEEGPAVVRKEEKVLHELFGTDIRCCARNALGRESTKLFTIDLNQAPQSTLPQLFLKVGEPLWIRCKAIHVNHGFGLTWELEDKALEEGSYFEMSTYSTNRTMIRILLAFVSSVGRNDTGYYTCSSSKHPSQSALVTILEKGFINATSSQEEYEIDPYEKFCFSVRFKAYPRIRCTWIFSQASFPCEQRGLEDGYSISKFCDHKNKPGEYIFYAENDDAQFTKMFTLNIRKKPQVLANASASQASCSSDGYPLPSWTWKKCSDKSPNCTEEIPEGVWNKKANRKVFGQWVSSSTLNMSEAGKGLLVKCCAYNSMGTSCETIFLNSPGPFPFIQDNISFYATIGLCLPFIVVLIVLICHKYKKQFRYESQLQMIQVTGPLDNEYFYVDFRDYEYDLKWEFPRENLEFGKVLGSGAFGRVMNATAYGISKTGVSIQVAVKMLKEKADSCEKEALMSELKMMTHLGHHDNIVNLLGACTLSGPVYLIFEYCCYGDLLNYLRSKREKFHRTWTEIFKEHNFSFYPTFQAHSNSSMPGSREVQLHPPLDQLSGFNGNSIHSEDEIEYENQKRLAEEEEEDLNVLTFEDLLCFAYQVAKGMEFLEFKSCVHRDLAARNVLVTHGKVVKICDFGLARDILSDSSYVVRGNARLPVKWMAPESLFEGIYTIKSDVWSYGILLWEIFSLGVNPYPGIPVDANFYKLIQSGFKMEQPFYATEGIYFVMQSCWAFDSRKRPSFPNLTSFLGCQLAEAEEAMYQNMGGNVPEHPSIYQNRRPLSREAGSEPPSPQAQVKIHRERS
Procedure, shortened: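 Ba/F3-FLT3-ITD cells were treated for 90 min with increasing doses. They were lysed in buffer with 1 mM NaVO4 and protease inhibitors, then reduced and run on Bis-Tris 4–12% gels for Western blot. Phospho-FLT3 and phospho-STAT5 were detected, with total FLT3 and STAT5 as loading controls.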

inhibition | Compound
Active | Cc1ccc(-c2cc(NC(=O)c3ccc(F)cc3)[nH]n2)cc1
Active | Fc1ccc(-c2n[nH]cc2-c2ccncc2)cc1Cl
Active | Cc1ccc(-n2cnc3cc(Nc4nnc(C)c5ccccc45)ccc32)cc1
Active | Cc1cccc(C(=O)Nc2cc(-c3ccc(F)cc3)n[nH]2)c1

tested on: HEL; experiment: Cytotoxicity against human HEL cells after 72 hrs by plate reader analysis; assay type: functional, cell-based; conditions: not given

Compound | EC50
COc1ccc(C(=O)Nc2cc(-c3ccccc3)[nH]n2)cc1 | 47 µM
Cc1ccc(-c2cc(NC(=O)c3ccc(F)cc3)[nH]n2)cc1 | 1000 µM
Fc1ccc(-c2n[nH]cc2-c2ccncc2)cc1Cl | 1000 µM
Cc1ccc(-n2cnc3cc(Nc4nnc(C)c5ccccc45)ccc32)cc1 | 14 µM
Cc1cccc(C(=O)Nc2cc(-c3ccc(F)cc3)n[nH]2)c1 | 62 µM

tested on: MOLM-13; experiment: Cytotoxicity against human MOLM13 cells after 72 hrs by plate reader analysis; assay type: functional, cell-based; conditions: MOLM-13, 72 h

Compound | EC50
COc1ccc(C(=O)Nc2cc(-c3ccccc3)[nH]n2)cc1 | 292 nM
Cc1ccc(-c2cc(NC(=O)c3ccc(F)cc3)[nH]n2)cc1 | 612 nM
Fc1ccc(-c2n[nH]cc2-c2ccncc2)cc1Cl | 258 nM
Cc1ccc(-n2cnc3cc(Nc4nnc(C)c5ccccc45)ccc32)cc1 | 332 nM
Cc1cccc(C(=O)Nc2cc(-c3ccc(F)cc3)n[nH]2)c1 | 630 nM
